Legend:
[1] = molecular target: Cruzipain (Trypanosoma cruzi) (UniProt P25779); experiment: (§1) Inhibition of cruzain; parameters: concentration or dose not given beside the values; conditions: concentration not given here
Method in brief: (§2)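 Recombinant enzyme at 4 nM with Z-Phe-Arg-AMC substrate in buffer A (100 mM Na acetate pH 5.5, 5 mM DTT, 0.001% Triton X-100). Enzyme and inhibitor were preincubated 5 min at 25 °C, then substrate was added. Inhibitor serial dilutions were made in DMSO, 10–10,000 nM. IC50 was read directly from a semi-log plot of rate versus inhibitor concentration.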

[2] = test system: Trypanosoma brucei brucei; experiment: (§3) Inhibition of Trypanosoma brucei brucei cathepsin B; conditions: concentration not given here
Method in brief: (§4)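 Recombinant T. brucei cathepsin B at 40 nM with Z-Phe-Arg-AMC in buffer A (100 mM Na acetate pH 5.5, 5 mM DTT, 0.001% Triton X-100). Enzyme was preincubated 5 min at 25 °C with inhibitor (500–10,000 nM, DMSO serial dilutions) before substrate addition. Cleavage was followed by fluorescence at ex 355/em 460 nm, 25 °C. IC50 was taken from a semi-log rate versus concentration plot.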

[3] = test system: Trypanosoma brucei brucei; experiment: Antimicrobial activity against Trypanosoma brucei brucei; type: functional; parameters: concentration or dose not given beside the values
[4] = molecular target: Rhodesain (Trypanosoma brucei rhodesiense) (UniProt Q95PM0); experiment: (§5) Inhibition of rhodesain; parameters: concentration or dose not given beside the values; conditions: concentration not given here; method in brief: as §2
[5] = as §3; method in brief: as §4
[6] = molecular target: Cruzipain (Trypanosoma cruzi, UniProt P25779); experiment: as §1; method in brief: as §2
[7] = molecular target: Cruzipain (Trypanosoma cruzi) (UniProt P25779); experiment: Ratio of kinact to ki for cruzain; parameters: unit not given here
Method in brief: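 Continuous assay: enzyme was added by the instrument to inhibitor dilutions with Z-Phe-Arg-AMC in pH 5.5 acetate/DTT buffer while fluorescence was recorded. Progress curves were followed 5 min at 25 °C over a 10-fold dilution range of inhibitor. kobs came from pseudo-first-order fits. For hyperbolic kobs dependence, kinact and Ki were fitted by nonlinear regression to a two-step irreversible mechanism with substrate correction.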

[8] = molecular target: Rhodesain (Trypanosoma brucei rhodesiense, UniProt Q95PM0); experiment: as §5; method in brief: as §2
Rhodesain, sequence (Q95PM0 whole entry): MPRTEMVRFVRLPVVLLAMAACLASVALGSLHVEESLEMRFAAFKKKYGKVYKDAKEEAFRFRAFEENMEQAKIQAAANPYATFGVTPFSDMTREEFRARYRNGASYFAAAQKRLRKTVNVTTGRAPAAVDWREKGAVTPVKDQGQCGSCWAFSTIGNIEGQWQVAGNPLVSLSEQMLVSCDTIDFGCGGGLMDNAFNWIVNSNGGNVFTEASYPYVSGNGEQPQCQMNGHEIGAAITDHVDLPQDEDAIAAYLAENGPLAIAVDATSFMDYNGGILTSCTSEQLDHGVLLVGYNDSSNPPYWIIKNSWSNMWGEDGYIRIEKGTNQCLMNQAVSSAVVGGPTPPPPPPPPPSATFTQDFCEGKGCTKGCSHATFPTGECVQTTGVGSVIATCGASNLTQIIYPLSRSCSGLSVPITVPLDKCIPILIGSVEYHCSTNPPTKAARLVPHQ

Cruzipain, sequence (P25779 whole entry): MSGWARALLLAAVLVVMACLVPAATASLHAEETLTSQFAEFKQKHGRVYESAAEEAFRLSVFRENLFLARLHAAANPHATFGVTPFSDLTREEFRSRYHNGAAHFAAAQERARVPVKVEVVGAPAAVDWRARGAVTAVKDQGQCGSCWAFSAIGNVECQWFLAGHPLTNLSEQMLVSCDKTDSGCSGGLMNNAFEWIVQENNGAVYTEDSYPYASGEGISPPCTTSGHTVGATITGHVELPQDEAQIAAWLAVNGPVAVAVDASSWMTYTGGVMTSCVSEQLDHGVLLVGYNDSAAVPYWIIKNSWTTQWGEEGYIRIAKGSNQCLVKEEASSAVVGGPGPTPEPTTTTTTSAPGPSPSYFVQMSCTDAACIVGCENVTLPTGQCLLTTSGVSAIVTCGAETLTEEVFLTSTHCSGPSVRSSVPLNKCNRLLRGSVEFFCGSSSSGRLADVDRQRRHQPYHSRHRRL
Cruzipain (Trypanosoma cruzi), sequence (P25779 123-467 limits assumed): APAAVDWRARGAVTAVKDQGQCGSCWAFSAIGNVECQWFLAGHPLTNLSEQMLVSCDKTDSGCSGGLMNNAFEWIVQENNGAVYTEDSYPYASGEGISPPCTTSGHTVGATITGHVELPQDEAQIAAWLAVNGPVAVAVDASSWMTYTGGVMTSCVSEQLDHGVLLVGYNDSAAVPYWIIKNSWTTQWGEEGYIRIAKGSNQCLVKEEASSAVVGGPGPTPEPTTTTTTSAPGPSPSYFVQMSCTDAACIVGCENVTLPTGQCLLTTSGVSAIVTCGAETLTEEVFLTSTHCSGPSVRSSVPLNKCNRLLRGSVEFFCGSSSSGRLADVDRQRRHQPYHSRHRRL
Rhodesain (Trypanosoma brucei rhodesiense), sequence (Q95PM0 1-450): as the sequence (Q95PM0 whole entry) above

inhibition [1] [%]	inhibition [4] [%]	Ratio [7]	Structure (SMILES)	inhibition [2] [%]	Inhibition [3] [%]	IC50 [5] [nM]	IC50 [6] [nM]	IC50 [8] [nM]
5	-4	–	CCOC(=O)[C@H]1O[C@H]1[C@H](O)[C@H](CCc1ccccc1)NC(=O)[C@H](Cc1ccccc1)NC(=O)OCc1ccccc1	6	-37	–	–	–
–	–	128000	O=C(N[C@@H](Cc1ccccc1)C(=O)N[C@@H](CCc1ccccc1)C(=O)[C@H]1CO1)OCc1ccccc1	–	–	–	> 1000	–
–	–	330000	O=C(N[C@@H](Cc1ccccc1)C(=O)N[C@@H](CCc1ccccc1)C(=O)[C@@H]1CO1)OCc1ccccc1	–	–	–	10	–

The remaining lines, values behind:

Structure (SMILES)	inhibition [1] [%]	inhibition [4] [%]	Ratio [7]	inhibition [2] [%]	Inhibition [3] [%]	IC50 [5] [nM]	IC50 [6] [nM]	IC50 [8] [nM]
CN1CCN(C(=O)N[C@@H](Cc2ccccc2)C(=O)N[C@H](/C=C/S(=O)(=O)c2ccccc2)CCc2ccccc2)CC1 [K-777]	100	72	–	–	99	2000	–	–
CCOC(=O)[C@@H]1O[C@@H]1C(=O)[C@H](CCc1ccccc1)NC(=O)[C@H](Cc1ccccc1)NC(=O)OCc1ccccc1	55	80	25200	47	-2	400	50	30
CCOC(=O)[C@@H]1O[C@H]1[C@@H](O)[C@H](CCc1ccccc1)NC(=O)[C@H](Cc1ccccc1)NC(=O)OCc1ccccc1	1	3	–	3	17	–	–	–
CCOC(=O)[C@H]1O[C@H]1C(=O)[C@H](CCc1ccccc1)NC(=O)[C@H](Cc1ccccc1)NC(=O)OCc1ccccc1	93	98	82900	51	42	> 1000	20	3.5
CC(C)CCNC(=O)[C@H](CC(C)C)NC(=O)[C@H]1OC1C(=O)O (single isomer, unassigned)	–	–	70600	–	–	–	–	–

— ChEMBL document CHEMBL1140589, “Dipeptidyl-alpha,beta-epoxyesters as potent irreversible inhibitors of the cysteine proteases cruzain and rhodesain” (Bioorg Med Chem Lett, 2007)
